Paper PMC10546485 (Journal of medicinal chemistry, 2022)

Key:
male Swiss Webster mice = experiment: Carmine red dye assay; format: in vivo, mouse; settings: test compound 10 mg/kg oral gavage, morphine 5 mg/kg
Method in brief: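 Male Swiss Webster mice (5–8 wk, 25–35 g), 5–6 per group, housed singly. Test compound 10 mg/kg or vehicle given p.o. 5 min before morphine 5 mg/kg injection. Twenty min after morphine, 0.2 mL 6% carmine red in 0.5% CMC/ddH₂O given p.o. Time to first red pellet recorded, 6 h cut-off. One-way ANOVA with corrected Dunnett test.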

[1] = male rats, after oral administration; cited from earlier work
patients = settings: long-term study; cited from earlier work
gastrointestinal transit = settings: MNTX intraperitoneally, morphine 5 mg/kg s.c.; cited from earlier work
[2] = biological target: human δ opioid receptor expressed in CHO cell lines (Homo sapiens, UniProt P41143); experiment: In vitro competitive radioligand binding assay, DOR; settings: ratio of Ki values
Chain of human δ opioid receptor expressed in CHO cell lines (P41143 whole entry): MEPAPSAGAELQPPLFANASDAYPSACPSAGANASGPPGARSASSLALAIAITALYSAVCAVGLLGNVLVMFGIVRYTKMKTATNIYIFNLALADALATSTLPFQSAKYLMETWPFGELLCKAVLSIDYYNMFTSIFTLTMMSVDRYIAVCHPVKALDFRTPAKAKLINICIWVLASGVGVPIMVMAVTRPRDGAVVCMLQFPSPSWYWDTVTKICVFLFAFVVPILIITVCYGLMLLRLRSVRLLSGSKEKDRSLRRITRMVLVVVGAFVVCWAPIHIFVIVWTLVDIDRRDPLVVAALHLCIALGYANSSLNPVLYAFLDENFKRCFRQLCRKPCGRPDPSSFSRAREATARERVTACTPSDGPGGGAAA

CYP3A4 = settings: cited from earlier work
[3] = tested on: mouse opioid μ receptor expressed in CHO cell lines; experiment: In vitro competitive radioligand binding assay, MOR; settings: ratio of Ki values
Method in brief: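 CHO membranes (30 μg) expressing mouse μ or κ, or human δ, opioid receptor were incubated with radioligand and varied test compound in TME (pH 7.4) for 1.5 h at 30 °C, then filtered. Nonspecific binding was defined with 5 μM naltrexone, U50,488 or SNC80.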

[4] = biological target: DOR (DOR-CHO membrane protein) (Homo sapiens, UniProt P41143); experiment: DOR [35S]-GTPγS functional assay; format: biochemical
Chain of DOR (DOR-CHO membrane protein) (P41143 whole entry): as above

Question: With `C[N@+]1(CC2CC2)CC[C@]23c4c5ccc(O)c4O[C@H]2C(=O)CC[C@@]3(O)[C@H]1C5` [MNTX, methylnaltrexone] as the compound, how does the “reversal of the inhibitory effects of morphine on GI motility” value (male Swiss Webster mice) read?
Answer: no blockage was observed

Question: What about the oral bioavailability [1] of the same compound?
Answer: < 1%

Question: What about the “cardiac-related adverse event, share of patients” value (patients) of the same compound?
Answer: less than 1%

Question: What about the “block of the antitransit effects of morphine” value (gastrointestinal transit) of the same compound?
Answer: effective

Question: With `O=C(N[C@@H]1CC[C@@]2(O)[C@H]3Cc4ccc(O)c5c4[C@@]2(CCN3CC2CC2)[C@H]1O5)c1ncc[nH]1` [Compound 22, 17-Cyclopropylmethyl-3,14β-dihydroxy-4,5α-epoxy-6β-(2′-imidazolylcarboxamido)morphinan] as the compound, how does the δ/μ selectivity [2] read?
Answer: hundreds-fold

Question: With `CC(C)(NC(=O)C1=C(O)[C@@H]2Oc3c(O)ccc4c3[C@@]23CCN(CC2CC2)[C@H](C4)[C@]3(O)C1)c1nc(-c2ccccc2)no1` [naldemedine] as the compound, how does the “substrate of CYP3A4” value (CYP3A4) read?
Answer: substrates

Question: For `O=C(Cc1cc[nH]n1)N[C@H]1CC[C@@]2(O)[C@H]3Cc4ccc(O)c5c4[C@@]2(CCN3CC2CC2)[C@H]1O5` [Compound 2, 17-Cyclopropylmethyl-3,14β-dihydroxy-4,5α-epoxy-6α-(3′-pyrazolylacetamido)morphinan], which “selectivity for the MOR over both the KOR and DOR” value [3] is on record?
Answer: at least a hundred-fold

Question: For `O=C(Cc1cc[nH]n1)N[C@@H]1CC[C@@]2(O)[C@H]3Cc4ccc(O)c5c4[C@@]2(CCN3CC2CC2)[C@H]1O5` [Compound 14, 17-Cyclopropylmethyl-3,14β-d/hydroxy-4,5α-epoxy-6β-(3′-pyrazolylacetamldo)morphinan], which δ/μ selectivity [2] is on record?
Answer: hundreds-fold

Question: For `O=C(Cc1ncc[nH]1)N[C@@H]1CC[C@@]2(O)[C@H]3Cc4ccc(O)c5c4[C@@]2(CCN3CC2CC2)[C@H]1O5` [Compound 23, 17-Cyclopropylmethyl-3,14β-dihydroxy-4,5α-epoxy-6β-(2′-imidazolylacetamido)morphinan], which δ/μ selectivity [2] is on record?
Answer: hundreds-fold

Question: For `O=C(CCc1cc[nH]n1)N[C@@H]1CC[C@@]2(O)[C@H]3Cc4ccc(O)c5c4[C@@]2(CCN3CC2CC2)[C@H]1O5` [Compound 15], which δ/μ selectivity [2] is on record?
Answer: hundreds-fold

Question: Which EC50 [4] does the source give for `O=C(N[C@@H]1CC[C@@]2(O)[C@H]3Cc4ccc(O)c5c4[C@@]2(CCN3CC2CC2)[C@H]1O5)c1cnc[nH]1` [Compound 19, 17-Cyclopropylmethyl-3,14β-dlhydroxy-4,5α-epoxy-6β-(5′-imldazolylcarboxamldo)morphinan] here?
Answer: 19.1 ± 5.91 nM

Question: With `C=CCN1CC[C@]23c4c5ccc(O)c4O[C@H]2[C@@H](OCCOCCOCCOCCOCCOCCOCCOC)CC[C@@]3(O)[C@H]1C5` [naloxegol] as the compound, how does the “substrate of CYP3A4” value (CYP3A4) read?
Answer: substrates

Question: With `O=C(Cc1cn[nH]c1)N[C@H]1CC[C@@]2(O)[C@H]3Cc4ccc(O)c5c4[C@@]2(CCN3CC2CC2)[C@H]1O5` [Compound 5, 17-Cyclopropylmethyl-3,14β-dihydroxy-4,5α-epoxy-6α-(4′-pyrazolylacetamido)morphinan] as the compound, how does the “selectivity for the MOR over both the KOR and DOR” value [3] read?
Answer: at least a hundred-fold
